What was measured:
[1] = Negative log of molar concentration (-log ED50) required to reduce cell division by 50% in Arbacia egg; assay type: functional
[2] = species: Rattus norvegicus; assay type: functional
[3] = species: Oryctolagus cuniculus; assay: Negative log of minimum effective dose (moles per kilogram) in rabbits (hypnotic); assay type: functional
[4] = (§1) pKa value is evaluated; assay type: physicochemical
[5] = Compound is evaluated for […] log k; assay type: physicochemical; conditions: octanol/water
Procedure, shortened: (§2)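 Log k' was measured by reverse-phase HPLC on dry-packed deactivated C18/Corasil columns (10 and 50 cm, 2-mm i.d.) at 22 °C, flow 1 mL/min, with UV detection at 254 nm. The mobile phase was methanol-modified aqueous phosphate buffer at μ 0.15. Void time came from methanol injection, and k' = (tr − t0)/t0.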

[6] = tested on: Escherichia coli; assay: Minimum inhibitory concentration (bacteriostatic) against Escherichia coli at pH 7.2 (Sauterne''s medium); assay type: functional
[7] = Negative log of Langmuir's alpha constant (-log alpha), which is inversely proportional to the effective binding constant (protein binding); assay type: ADME
[8] = tested on: Escherichia coli; assay: Minimum inhibitory concentration (bacteriostatic) against Escherichia coli at pH 7.4; assay type: functional
[9] = ACompound is evaluated for […] log k; assay type: physicochemical; conditions: octanol/water
Procedure, shortened: as §2, with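 “0.15. Calculated pH was 7.45 for sulfonamides and 7.31 for barbiturates.” for “0.15.”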

[10] = A pKa value is evaluated; assay type: physicochemical
[11] = as §1; assay type: physicochemical; remark: listed apart in the source
Procedure, shortened: (§3)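 Determined in-house by computer-controlled spectrophotometric titration (absorbance vs. pH) of each sulfonamide. Samples were in buffered aqueous solution of HCl/HOAc/Mops/glycine, 0.0005 N each. A manual wavelength scan of each compound set the wavelength at which its titration was run.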

[12] = pKa value is evaluated; activity is unretained; assay type: physicochemical; procedure, shortened: as §3

SMILES | -Log ED50 [1] | -Log C [3] | pKa [4] | Log K [5] | -Log C [6] | -Log alpha [7] | -Log C [8] | further results
CCC1(c2ccccc2)C(=O)NC(=O)NC1=O [PHENOBARBITAL] | 2.02 | 3.32 | 7.26 | 0.56 |  |  |  | -Log C [2]: 1.88
Cc1ccnc(NS(=O)(=O)c2ccc(N)cc2)n1 [SULFAMERAZINE] |  |  | 6.98 | 0.829 | 0.06 | -2.23 | 4.469 | 
CCCC(C)C1(CC)C(=O)NC(=O)NC1=O (stereo not drawn) [PENTOBARBITAL] | 2.92 | 4.05 | 8.02 | 1.32 |  |  |  | -Log C [2]: 3.07
C=CCC1(C(C)CCC)C(=O)NC(=S)NC1=O (stereo not drawn) [THIAMYLAL] |  | 4.15 |  | 1.72 |  |  |  | 
CCC(C)C1(CC)C(=O)NC(=O)NC1=O (stereo not drawn) [BUTABARBITAL] |  | 3.63 |  |  |  |  |  | Log K [9]: 0.95; pKa [10]: 7.89
Nc1ccc(S(=O)(=O)Nc2nccs2)cc1 [SULFATHIAZOLE] |  |  | 7.25 | 0.887 | -0.18 | -2.45 | 4.597 | 
Cc1cc(C)nc(NS(=O)(=O)c2ccc(N)cc2)n1 [SULFAMETHAZINE] |  |  | 7.7 | 1.49 | 0.11 | -2.28 |  | 
CCC1(CC)C(=O)NC(=O)NC1=O [BARBITAL] | 1.49 | 3.09 | 7.75 | 0.16 |  |  |  | -Log C [2]: 1.32
C=CCC1(CC=C)C(=O)NC(=O)NC1=O [ALLOBARBITAL] | 1.79 | 3.54 |  | 0.6 |  |  |  | 
[H]/N=C(/N)NS(=O)(=O)c1ccc(N)cc1 [SULFAGUANIDINE] |  |  | 12 | -0.00612 | 1.81 |  |  | 
CCC1(CC)C(=O)NC(=O)N(C)C1=O [METHARBITAL] |  | 3.12 |  | 0.71 |  |  |  | 
C=CCC1(C(C)C#CCC)C(=O)NC(=O)N(C)C1=O (stereo not drawn) [METHOHEXITAL] |  | 4.74 | 4.74 | 1.96 |  |  |  | 
Cc1cc(NS(=O)(=O)c2ccc(N)cc2)no1 [SULFAMETHOXAZOLE] |  |  |  |  | 0.06 | -2.51 | 4.634 | 
CN1C(=O)NC(=O)C(C)(C2=CCCCC2)C1=O (stereo not drawn) [HEXOBARBITAL] |  | 4.37 |  | 1.13 |  |  |  | pKa [10]: 7.36
CCC1(CCC(C)C)C(=O)NC(=O)NC1=O [AMOBARBITAL] | 2.82 |  |  | 1.33 |  |  |  | 
C=CCC1(C(C)C)C(=O)NC(=O)NC1=O [APROBARBITAL] | 2.01 | 3.6 | 7.73 | 0.75 |  |  |  | -Log C [2]: 2.41
Nc1ccc(S(N)(=O)=O)cc1 [SULFANILAMIDE] |  |  |  |  | -2.11 | -2.98 | 2.824 | 
C=CCC1(C(C)CCC)C(=O)NC(=O)NC1=O (stereo not drawn) [SECOBARBITAL] | 3.62 | 4.2 | 7.92 | 1.52 |  |  |  | -Log C [2]: 3.19
C=CCC1(CC(C)C)C(=O)NC(=O)NC1=O [BUTALBITAL] |  | 3.63 | 7.54 | 1.01 |  |  |  | -Log C [2]: 2.8
CCCC(C)C1(CC)C(=O)NC(=S)NC1=O (stereo not drawn) [THIOPENTAL] |  | 3.98 |  | 1.52 |  |  |  | 
CCC1(C2=CCCCC2)C(=O)NC(=O)NC1=O [CYCLOBARBITAL] | 2.24 |  | 7.36 | 0.91 |  |  |  | 
Cc1noc(NS(=O)(=O)c2ccc(N)cc2)c1C [SULFISOXAZOLE] |  |  |  | 0.762 | -0.45 | -1.73 | 4.56 | 
CC(=O)NS(=O)(=O)c1ccc(N)cc1 [SULFACETAMIDE] |  |  |  |  | -0.52 | -3.15 | 3.248 | pKa [11]: 5.78; Log K [12]: activity is unretained
Nc1ccc(S(=O)(=O)Nc2ncccn2)cc1 [SULFADIAZINE] |  |  |  | 0.223 | -0.08 | -2.99 | 4.337 | 
COc1ccc(NS(=O)(=O)c2ccc(N)cc2)nn1 [SULFAMETHOXYPYRIDAZINE] |  |  | 7.2 | 1.35 | 0 | -1.75 | 4.57 | 
